Compound activity from PubChem BioAssay.
The list is not random: actives were taken first. Their share in the collection is about 3.1%.
Calb FLC = C. albicans growth inhibition with fluconazole, primary screen, CaCi-2 strain, Alamar Blue fluorescence | AID 1979, 2009 | hit rate 0.57% among 300,000 | C. albicans CaCi-2 (fluconazole-resistant clinical isolate) + fluconazole, 48 h | growth inhibition, % (concentration not given with the values);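 active = growth inhibition above about 58% in most replicates, limit read from the data, passing the limit was not always enough; inconclusive = exactly half the replicates above a set limit; inactive = most replicates below a set limit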;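 also: all wells also contain fluconazole at 8 µg/ml as a sub-toxic cotreatment; 0% = median of DMSO wells and 100% = median of geldanamycin control wells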
A1 inh = caspase 3/7 activation in MEF A1-2A-BIM cells, primary screen, A1 inhibitor project, cell-based, luminescence, HTS. Caspase-Glo 3/7 luminescence, 3 h; percent of clofoctol response, vehicle zero. caspase activation, % (concentration not given with the values). hit rate 0.066% among 330,000;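 active = over half of replicate activation scores above 10%, or exactly half above 10 with the replicate mean above 10; inconclusive = replicate mean below 10 yet half the replicates above 10; inactive = over half of replicates below 10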
TAG inh = inhibitors of triacylglycerol accumulation, primary screen, cell-based, uHTS, fluorescence, H9c2; H9c2 cells, Nile Red lipid (TAG) fluorescence; cells loaded with 200 µM oleic acid; inhibition, % at 12.5 µM; hit rate 0.66% among 230,000;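 active = pattern-corrected inhibition of lipid staining of at least 50% with the nuclear-stain viability signal not falling by more than 50%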;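 also: 0% = DMSO wells and 100% = triacsin C control wells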
Beta cell apopt = inhibitors of cytokine-induced beta cell apoptosis, primary screen, luminescence | INS-1E cytokine-induced death, ATP luminescence, 48 h; percent of positive-control rescue, neutral wells zero | hit rate 0.8% among 300,000 | protection from apoptosis, % (no concentration beside the values);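 active = Every replicate reaches about 75%, or at least half do and their mean reaches it too, limit read from the data; inconclusive = At least half of replicates reach the limit but their mean does not; inactive = Under half of replicates reach the limit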;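 also: 0% = cytokine-treated negative control wells and 100% = positive control rescue; higher means more ATP so stronger rescue from cytokine killing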
T cruzi repl = inhibitors of intracellular T. cruzi growth, primary screen, luminescence, NIH3T3 host cells; T. cruzi beta-gal in NIH3T3, 90 h; inhibition, % (no concentration beside the values); hit rate 1.4% among 300,000; AID 1885, 2009;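 active = mean inhibition across valid replicates above about 55%, limit read from the data; inconclusive = mean below that limit but half or more replicates reach it; inactive = mean below it, under half of replicates reach it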;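 also: signal also drops with host cell toxicity which is not excluded here; 0% = plate median of DMSO wells and 100% = zero luminescence signal; higher percent means less beta-gal luminescence so fewer parasites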
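System: NIH/3T3 fibroblasts plus reporter T. cruzi. Medium: DMEM plus 2% FBS. Probe or stimulus: 5000 reporter trypomastigotes per well. Compound: single 50 nL compound addition per well in DMSO. Incubation: co-culture of at least 90 h after 3 h attachment. Detection: GalScreen β-gal luminescence, detergent lysis, 60 min. Evaluation: parasite load inhibition, %.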
CSC inhib = cancer stem cell viability inhibitors, primary screen, luminescence; hit rate 1.1% among 300,000; cancer stem cell-like cells viability; inhibition, % at 7.5 µM; AID 2717, 2010; in the data active = inhibition above about 75%; inconclusive = no clear call, values can overlap the other calls; tested in HMLE shEcad cells
Numbers without * were called inactive; ? = inconclusive; · = not tested or not shown.

SMILES	Calb FLC	A1 inh	TAG inh	Beta cell apopt	T cruzi repl	CSC inhib
c1ccc(-c2n[nH]c3c2CCC3)cc1	12	0	·	-1	7	-9
Cc1cccc(Oc2ccc(N)cc2)c1	-54	0	4	-2	-7	14
COc1ccc(CCNc2ncnc3[nH]ncc23)cc1OC	-7	1	-49	-6	-14	15
O=C(O)CNC(=O)/C(=C\c1ccc2c(c1)OCO2)NC(=O)c1ccc(Br)cc1	11	0	·	·	-6	2
O=C(OCCc1ccccn1)c1cccc([N+](=O)[O-])c1	·	·	20	·	·	·
CC(=O)N1c2ccc(S(=O)(=O)NCCC(=O)Nc3ccc(F)cc3C)cc2CC1C (stereo unspecified)	-7	0	·	·	-11	12
Fc1ccccc1Nc1nc(-c2ccncc2)nc2ccccc12	-4	0	25	-5	55*	10
O=C(Cc1ccc(Cl)cc1)c1c[nH]c(C(=O)NCc2cccnc2)c1	-22	0	5	107*	-8	13
C#CCOCCOCCOCCNc1nc(N2CCN(C(=O)CCCCCCCCCCNC(=O)Cn3cc(C[C@@H](C)O)nn3)CC2)nc(N2CCN(C(=O)CCCCCCCCCCNC(=O)[C@@H]([C@H](C)CC)n3cc(CCCCCN)nn3)CC2)n1	·	?	34	84*	·	124*
CCNc1nc(SCC(=O)Nc2ccc(Cl)c(Cl)c2)nc(N(C)C)n1	-18	1	-4	-2	13	-15
CNc1ccccc1C(C)(C)c1cc(-c2cc(C)cc(C)c2)no1	-1	-1	·	3	11	97*
Cc1ccc(NC(=O)c2cc3ccccc3cc2O)cc1	-4	-6	·	8	-9	26
N#C/C(=C/C=C/c1ccccc1)C(=O)Nc1ccccc1	-4	1	·	4	69*	4
Cc1ccn2c(Cc3ccccc3)c(-c3ccc(F)cc3)nc2c1	·	·	-16	·	·	·
COc1ccc(S(=O)(=O)NCC2CCCN(CC(C)(C)C)C2)cc1 (stereo unspecified)	-13	0	0	-4	18	35
CCCCCCC[N+](CC)(CC)CCCCc1ccc(Cl)cc1	·	0	5	114*	·	7
CCNC(=O)NC(=O)CSc1ccc(S(=O)(=O)N(C)C2CCCCC2)cn1	·	1	-2	-4	·	-15
COc1ccc(-c2c[n+]3c4n2CCCCC4=C(c2ccccc2)C3)cc1	-35	·	·	·	62*	·
COc1ccc(N(CC(=O)NC2CCS(=O)(=O)C2)S(=O)(=O)c2ccc(Cl)c(Cl)c2)cc1 (stereo unspecified)	·	·	4	·	·	·
Cc1ccccc1C1c2[nH]c3ccccc3c2C[C@H]2C(=O)N(C3CCN(Cc4ccccc4)CC3)CC(=O)N12 (stereo partly specified)	21	1	·	6	61*	11
COc1cc(C(=O)NNC(=S)NC(=O)c2ccc(Cl)cc2)cc(OC)c1OC	-5	0	·	18	70*	16
COc1cccc(Nc2nc(-c3ccc(O)cc3)cs2)c1	2	-1	·	7	25	117*
CCc1c2c(nc3ccc(OC(=O)N4CCC(N5CCCCC5)CC4)cc13)-c1cc3c(c(=O)n1C2)COC(=O)[C@]3(O)CC	·	0	12	68	5	89*
C/C(=N\NC(=O)c1ccc(Cl)cc1)c1ccc(Br)s1	24	1	3	11	58*	12
COc1ccc(-c2c([C@H]3[C@@H]4C=CCC[C@@]4(C)C(=O)N3Cc3ccccc3)ccc3ccccc23)cc1OC	5	-1	2	14	30	-2
O=C(NCc1ccccc1)c1cc(C2COCCN2C(=O)C/C=C/c2ccccc2)on1 (stereo unspecified)	·	·	23	·	·	·
CCNc1ccc(S(=O)(=O)NCCN(C)C)cc1[N+](=O)[O-]	-8	0	-4	-1	16	-4
CCn1c(=O)c(C(=O)Nc2nc3ccccc3[nH]2)c(O)c2ccccc21	-7	-1	-3	118*	-4	67
Cc1ccc2oc(C(=O)NCC3CCOCC3)c(C)c2c1	6	0	·	-3	-12	-25
